The source made the active and inactive calls. The calls are words filed in the database; no cut-off is given here.
How the values were obtained:
A549 [1] = experiment: Antiproliferative activity against human A549 cells assessed as cell growth inhibition measured after 72 hrs by MTT assay; assay type: functional, cell-based; conditions: A549, 72 h
Summary of the method: (§1)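 Cells seeded at 2.5 × 10^4 cells/well, allowed 24 h before dosing, then exposed to increasing concentrations (0.5% DMSO final) for 72 h at 37 °C, 5% CO2. MTT added at 1 mg/mL final in complete media for 2 h, formazan dissolved in DMSO, absorbance read at 570 nm. 6–8 repeats per treatment; IC50 from concentration–response fit.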

MDA-MB-231 [2] = experiment: Antiproliferative activity against human MDA-MB-231 cells assessed as cell growth inhibition measured after 72 hrs by MTT assay; assay type: functional, cell-based; conditions: MDA-MB-231, 72 h; summary of the method: as §1
[3] = target: T1, 26S proteasome non-ATPase regulatory subunit 10 (Homo sapiens) (UniProt O75832); experiment: Binding affinity to gankyrin in human MDA-MB-231 cells assessed as decrease in thermal stability at 2 uM incubated for 48 hrs followed by heat treatment at 50 to 65 degreeC by CETSA; assay type: cell-based
T1 sequence (whole entry): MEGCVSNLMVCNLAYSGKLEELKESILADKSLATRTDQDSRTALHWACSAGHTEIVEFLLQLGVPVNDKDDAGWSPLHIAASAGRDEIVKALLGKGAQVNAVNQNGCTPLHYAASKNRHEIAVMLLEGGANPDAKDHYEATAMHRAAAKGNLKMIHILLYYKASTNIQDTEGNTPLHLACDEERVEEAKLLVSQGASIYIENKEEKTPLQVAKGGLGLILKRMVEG
Summary of the method: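 CETSA: cells treated with compound for 48 h, then heated across a temperature range. Soluble gankyrin was detected by western blot and melt curves were constructed. Mean ± SD, n = 3.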

[4] = target: T1, 26S proteasome non-ATPase regulatory subunit 10 (Homo sapiens); experiment: Binding affinity to gankyrin (unknown origin) assessed as change in melting temperature at 300 uM by SYPRO orange staining based thermal shift assay
MDA-MB-231 [5] = experiment: Antitumor activity against human MDA-MB-231 cells tumor spheroids assessed as decrease in live cells by measuring green fluorescence intensity at 1 to 2 uM measured at 15 days by calcein AM staining based fluorescence microscopic analysis; assay type: functional, cell-based; conditions: dose 1-2 µM, time 15.0 day
Summary of the method: (§2)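 Live/dead staining of 3D spheroids at day 15 after single-dose treatment: media replaced by kit reagent with calcein AM (live, green) and EthD-III (dead, red), 30 min in dark at room temperature, imaged at 4X by fluorescence microscopy. Mean ± SD, n = 4; unpaired Student's t-test.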

[6] = Metabolic stability in human liver microsomes assessed as compound remaining preincubated for 10 mins followed by NADPH addition measured after 60 mins by HPLC analysis; assay type: ADME, Microsome; conditions: read-out: Stability
MDA-MB-231 [7] = experiment: Antitumor activity in human MDA-MB-231 cells cultured as 3D spheroids assessed as fold decrease in spheroid volume at 1 uM measured up to 15 days by inverted microscopic analysis; assay type: functional; conditions: time <= 15 day
Summary of the method: (§3)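 Spheroids formed from 2000 cells/well in ultra-low attachment U-bottom wells over 3 days, then given a single dose on day 3. Half the media was replenished every 3 days. Transmitted-light images were taken through day 15, and spheroid volume was computed from images and expressed as fold-difference. Mean ± SD, n = 8; unpaired t-test.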

HuH-6 [8] = experiment: Inhibition of gankyrin-proteasome protein-protein interaction in human HuH-6 cells assessed as increase in Rb level at 0.12 to 1 uM measured after 48 hrs by Western blotting analysis; assay type: cell-based; conditions: dose 0.12-1 µM
Summary of the method: (§4)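 Cells in 10 cm dishes treated with varying concentrations (0.5% DMSO final) or DMSO only for 48 h. Lysed in RIPA with protease/phosphatase inhibitors on ice for 60 min. 15 μg protein resolved under reducing conditions, transferred to PVDF, and probed for p53, phospho-p53 S6/S15, Rb, gankyrin and cyclophilin. Detection by HRP-secondary ECL.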

HuH-6 [9] = experiment: Inhibition of gankyrin-proteasome protein-protein interaction in human HuH-6 cells assessed as increase in p53 level at 0.12 to 1 uM measured after 48 hrs by Western blotting analysis; assay type: cell-based; conditions: dose 0.12-1 µM; summary of the method: as §4
MDA-MB-231 [10] = experiment: Induction of cell cycle arrest in human MDA-MB-231 cells assessed as increase in cell accumulation at G0/G1 phase at 2 uM measured after 72 hrs by propidium iodide staining based flow cytometry analysis; assay type: functional
Summary of the method: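 Cells in 10 cm dishes treated for 72 h (0.1% DMSO final; DMSO-only control). Harvested in cold PBS, fixed in 70% ethanol at −20 °C overnight, stained with PI for 40 min at 37 °C, then analysed by flow/imaging cytometry for G0/G1, S and G2/M fractions. Mean ± SD, n = 3.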

MDA-MB-231 [11] = experiment: Induction of cell cycle arrest in human MDA-MB-231 cells at 2 uM measured after 72 hrs by propidium iodide staining based flow cytometry analysis
MDA-MB-231 [12] = experiment: Inhibition of colony formation in human MDA-MB-231 cells at 2 uM incubated for 48 hrs followed by replacement of fresh media every alternative day measured after 7 days by crystal violet staining based clonogenic assay relative to control; values are per cent of control; conditions: MDA-MB-231, 216 h
MDA-MB-231 [13] = experiment: Antitumor activity in human MDA-MB-231 cells cultured as 3D spheroids assessed as fold decrease in spheroid volume at 2 uM measured up to 15 days by inverted microscopic analysis; assay type: functional; conditions: time <= 15 day; summary of the method: as §3
[14] = Cytotoxicity against HEK293 cells assessed as cell growth inhibition measured after 72 hrs by MTT assay; assay type: toxicity, cell-based; conditions: human; summary of the method: as §1
[15] = target: T1, 26S proteasome non-ATPase regulatory subunit 10 (Homo sapiens); experiment: Binding affinity to gankyrin (unknown origin) expressed in Escherichia coli BL21 (DE3) expression system assessed as decrease in thermal denaturation at 1.5 uM measured at 5 to 90 degreeC by circular dichroism spectropolarimeter analysis
Summary of the method: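 Recombinant His-tagged gankyrin expressed in E. coli BL21(DE3) Codon+RIL (IPTG 1 mM, 25 °C, ~5 h) and purified by Ni2+-IMAC. Thermal denaturation followed by CD at 217 nm over 5–90 °C with compound at 1.5 μM.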

MDA-MB-231 [16] = experiment: Inhibition of gankyrin-proteasome protein-protein interaction in human MDA-MB-231 cells assessed as increase in Rb level at 0.25 to 2 uM measured after 48 hrs by Western blotting analysis; assay type: cell-based; conditions: dose 0.25-2 µM; summary of the method: as §4
[17] = Antiproliferative activity against human HuH-6 cells assessed as cell growth inhibition measured after 72 hrs by MTT assay; assay type: functional, cell-based; conditions: HuH-6, 72 h; summary of the method: as §1
MDA-MB-231 [18] = experiment: Antitumor activity against human MDA-MB-231 cells tumor spheroids assessed as increase in dead cells by measuring red fluorescence intensity at 1 to 2 uM measured at 15 days by EthD-III staining based fluorescence microscopic analysis; assay type: functional, cell-based; conditions: dose 1-2 µM, time 15.0 day; summary of the method: as §2
[19] = target: T1, 26S proteasome non-ATPase regulatory subunit 10 (Homo sapiens); experiment: Binding affinity to gankyrin (unknown origin) expressed in Escherichia coli BL21 (DE3) expression system assessed as formation of white precipitation of the compound at 1.5 uM
MDA-MB-231 [20] = experiment: Antitumor activity in human MDA-MB-231 cells cultured as 3D spheroids assessed as fold decrease in spheroid volume at 1.15 uM measured up to 15 days by inverted microscopic analysis; assay type: functional; conditions: time <= 15 day; summary of the method: as §3
MDA-MB-231 [21] = experiment: Antitumor activity against human MDA-MB-231 cells tumor spheroids assessed as increase in dead cells by measuring red fluorescence intensity at 1.15 to 2.30 uM measured at 15 days by EthD-III staining based fluorescence microscopic analysis; assay type: functional, cell-based; conditions: dose 1.15-2.3 µM, time 15.0 day; summary of the method: as §2
MDA-MB-231 [22] = experiment: Antitumor activity in human MDA-MB-231 cells cultured as 3D spheroids assessed as fold decrease in spheroid volume at 2.30 uM measured up to 15 days by inverted microscopic analysis; assay type: functional; conditions: dose 2.3 µM; time <= 15 day; summary of the method: as §3
MDA-MB-231 [23] = experiment: Inhibition of colony formation in human MDA-MB-231 cells at 1.15 uM incubated for 48 hrs followed by replacement of fresh media every alternative day measured after 7 days by crystal violet staining based clonogenic assay relative to control; values are per cent of control; conditions: MDA-MB-231, 216 h
MDA-MB-231 [24] = experiment: Inhibition of gankyrin-proteasome protein-protein interaction in human MDA-MB-231 cells assessed as increase in Rb level at 0.30 to 2.50 uM measured after 48 hrs by Western blotting analysis; assay type: cell-based; conditions: dose 0.3-2.5 µM; summary of the method: as §4
MDA-MB-231 [25] = experiment: Antitumor activity against human MDA-MB-231 cells tumor spheroids assessed as decrease in live cells by measuring green fluorescence intensity at 1.15 to 2.30 uM measured at 15 days by calcein AM staining based fluorescence microscopic analysis; assay type: functional, cell-based; conditions: dose 1.15-2.3 µM, time 15.0 day; summary of the method: as §2
[26] = target: T2, 26S proteasome non-ATPase regulatory subunit 10 (Homo sapiens, UniProt O75832); experiment: Binding affinity to gankyrin (unknown origin) expressed in Escherichia coli BL21 (DE3) expression system assessed as dissociation constant at 1:1 protein to compound concentration by isothermal titration calorimetry
T2 sequence (O75832 whole entry): T1 sequence (whole entry)

A549 [27] = experiment: Antiproliferative activity against human A549 cells assessed as cell growth inhibition measured at 100 uM after 72 hrs by MTT assay; assay type: functional; parameters: scale not given: the % may be the effect or the level left; summary of the method: as §1

## COC(=O)c1ccc(-n2cc(CCCC(=O)Nc3ccc(C)cc3)nn2)cc1
A549 [1]
  IC50: 75.7 µM
MDA-MB-231 [2]
  IC50: 9.7 µM

## O=C(CCCn1cc(-c2ccc(C(F)(F)F)cc2)nn1)Nc1ccc(-c2ccccc2)cc1
[3]
  Activity: Active
A549 [1]
  IC50: 19.1 µM
[4]
  Activity: Active
MDA-MB-231 [5]
  Activity: Active
[6]
  remaining at 1 h: 60%
MDA-MB-231 [7]
  fold change (FC): 2.3
HuH-6 [8]
  Activity: Active
HuH-6 [9]
  Activity: Active
MDA-MB-231 [10]
  Activity: Active
MDA-MB-231 [11]
  Activity: Active
MDA-MB-231 [12]
  growth, % of control at 2 µM: 46.3%
MDA-MB-231 [13]
  fold change (FC): 3.2
[14]
  IC50 at 72 h: > 100 µM
[15]
  Activity: Active
MDA-MB-231 [16]
  Activity: Active
[17]
  IC50: 1.1 µM
MDA-MB-231 [18]
  Activity: Active
MDA-MB-231 [2]
  IC50: 2 µM

## COC(=O)c1ccc(-n2cc(CCCc3nnc(-c4ccc(C)cc4)[nH]3)nn2)cc1
A549 [1]
  IC50: 79.5 µM
MDA-MB-231 [2]
  IC50: 79.1 µM

## Cc1ccc(S(=O)(=O)OCCCc2cn(-c3ccc(C(F)(F)F)cc3)nn2)cc1
A549 [1]
  IC50: > 100 µM
MDA-MB-231 [2]
  IC50: > 100 µM

## COC(=O)c1ccc(-n2cc(CCCn3nnc(-c4ccc(C)cc4)n3)nn2)cc1
A549 [1]
  IC50: > 100 µM
MDA-MB-231 [2]
  IC50: 36.5 µM

## COC(=O)c1ccc(-n2cc(CCCNC(=S)c3ccc(C)cc3)nn2)cc1
A549 [1]
  IC50: > 100 µM
MDA-MB-231 [2]
  IC50: 82.4 µM

## Cc1ccc(NC(=O)CCCn2cc(-c3ccc(C(F)(F)F)cc3)nn2)cc1
A549 [1]
  IC50: 25 µM
[19]
  Activity: Active
MDA-MB-231 [20]
  fold change (FC): 2.6
MDA-MB-231 [21]
  Activity: Active
[4]
  Activity: Active
[6]
  remaining at 1 h: 84%
[14]
  IC50 at 72 h: > 100 µM
[15]
  Activity: Active
MDA-MB-231 [22]
  fold change (FC): 3.1
[17]
  IC50: 3.1 µM
MDA-MB-231 [23]
  growth, % of control at 1.15 µM: 75.3%
MDA-MB-231 [2]
  IC50: 2.3 µM
MDA-MB-231 [24]
  Activity: Active
MDA-MB-231 [25]
  Activity: Active

## COC(=O)c1ccc(-c2nnc(CCCOS(=O)(=O)c3ccc(C)cc3)o2)cc1
A549 [1]
  IC50: > 100 µM
MDA-MB-231 [2]
  IC50: > 100 µM

## COC(=O)c1ccc(-n2cc(CCCOS(=O)(=O)c3ccc(-c4ccccc4)cc3)nn2)cc1
A549 [1]
  IC50: 57.3 µM
MDA-MB-231 [2]
  IC50: > 100 µM

## COC(=O)c1ccc(-n2cc(CCCNC(=O)Nc3ccc(C)cc3)nn2)cc1
A549 [1]
  IC50: 36.4 µM
MDA-MB-231 [2]
  IC50: 11.6 µM

## COC(=O)c1ccc(-n2cc(CCCOS(=O)(=O)c3ccc(C)cc3)nn2)cc1
A549 [1]
  IC50: > 100 µM
[6]
  remaining at 1 h: 50%
[26]
  Kd: 0.532 µM
A549 [27]
  Activity: 0%
MDA-MB-231 [2]
  IC50: > 100 µM

## COC(=O)c1ccc(-n2nncc2CCCOS(=O)(=O)c2ccc(C)cc2)cc1
A549 [1]
  IC50: > 100 µM
MDA-MB-231 [2]
  IC50: 58.1 µM

## COC(=O)c1ccc(-n2cc(CCCNC(=S)Nc3ccc(C)cc3)nn2)cc1
A549 [1]
  IC50: 46.5 µM
MDA-MB-231 [2]
  IC50: > 100 µM

## COC(=O)c1ccc(-n2cc(CCCC(=O)NS(=O)(=O)c3ccc(C)cc3)nn2)cc1
A549 [1]
  IC50: > 100 µM
MDA-MB-231 [2]
  IC50: > 100 µM
